Experimental findings from ChEMBL document CHEMBL1146916, “Studies towards the conception of new selective PPARbeta/delta ligands” (Bioorg Med Chem Lett, 2006) are described below.

pEC50: −log10 of the molar value. Calls of active or inactive are those of the source. The calls are words filed in the database; no cut-off is given here. Bounds are passed on as bounds.

The target of test [1] is T1, Peroxisome proliferator-activated receptor delta (Homo sapiens, UniProt Q03181).
T1 sequence (Q03181 whole entry): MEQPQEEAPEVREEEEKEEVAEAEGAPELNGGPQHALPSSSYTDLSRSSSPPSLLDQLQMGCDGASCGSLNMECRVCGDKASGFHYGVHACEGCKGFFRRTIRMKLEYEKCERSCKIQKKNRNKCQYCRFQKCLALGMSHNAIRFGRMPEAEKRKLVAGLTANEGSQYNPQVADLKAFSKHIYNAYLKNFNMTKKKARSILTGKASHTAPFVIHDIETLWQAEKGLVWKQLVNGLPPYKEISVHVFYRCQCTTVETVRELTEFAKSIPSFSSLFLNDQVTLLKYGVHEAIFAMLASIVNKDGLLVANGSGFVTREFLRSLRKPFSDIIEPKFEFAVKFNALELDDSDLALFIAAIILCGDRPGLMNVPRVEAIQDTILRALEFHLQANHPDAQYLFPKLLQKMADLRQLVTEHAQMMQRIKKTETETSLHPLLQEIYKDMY
In words: (§1) Activity at PPARbeta/delta by luciferase reporter gene transactivation assay in COS7 cells. It is filed as functional, cell-based, COS-7.

For test [2], the target named is T2, Peroxisome proliferator-activated receptor alpha (Homo sapiens) (UniProt Q07869).
T2 sequence (whole entry): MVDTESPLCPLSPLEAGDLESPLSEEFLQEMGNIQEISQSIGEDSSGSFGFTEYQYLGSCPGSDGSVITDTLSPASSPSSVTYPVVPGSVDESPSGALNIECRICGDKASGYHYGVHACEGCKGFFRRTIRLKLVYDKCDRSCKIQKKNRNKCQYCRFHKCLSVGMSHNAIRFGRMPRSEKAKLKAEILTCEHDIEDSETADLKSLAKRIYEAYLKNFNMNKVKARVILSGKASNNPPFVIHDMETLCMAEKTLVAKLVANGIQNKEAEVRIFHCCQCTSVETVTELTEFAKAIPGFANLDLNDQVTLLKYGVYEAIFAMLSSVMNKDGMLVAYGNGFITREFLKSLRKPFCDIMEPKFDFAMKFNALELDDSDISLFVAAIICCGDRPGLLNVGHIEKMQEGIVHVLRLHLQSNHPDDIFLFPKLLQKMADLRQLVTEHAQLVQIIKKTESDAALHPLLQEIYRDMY
In words: Activity at PPARalpha by luciferase reporter gene transactivation assay in COS7 cells relative to WY-14643 at 10 uM. It is filed as functional, cell-based. To be noted: COS-7. In short, it runs like this: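 Cos-7 cells were transiently transfected, using PEI in OptiMEM for 3 h at 37 °C, with the pG5-TK-pGL3 luciferase reporter, pGAL4hPPARa (Gal4 DBD–human PPARα LBD) and pCMV-β-galactosidase. Cells were reseeded in 96-well plates and treated for 16 h in DMEM with 0.2% FCS at 10 µM–10 nM. Luciferase was normalized to β-galactosidase, and maximal activity was expressed versus the WY14.643 positive control. Experiments were run at least three times.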
Background: In a reporter assay the amount or activity of a reporter protein is the signal.

For test [3], the target named is T3, Peroxisome proliferator-activated receptor alpha (Homo sapiens, UniProt Q07869).
T3 sequence (Q07869 whole entry): T2 sequence (whole entry)
The test can be described thus: (§2) Activity at PPARalpha by luciferase reporter gene transactivation assay in COS7 cells. The test is classed as functional, cell-based, COS-7.

For test [4], the target named is T4, Peroxisome proliferator-activated receptor gamma (Homo sapiens, UniProt P37231).
T4 sequence (P37231 whole entry): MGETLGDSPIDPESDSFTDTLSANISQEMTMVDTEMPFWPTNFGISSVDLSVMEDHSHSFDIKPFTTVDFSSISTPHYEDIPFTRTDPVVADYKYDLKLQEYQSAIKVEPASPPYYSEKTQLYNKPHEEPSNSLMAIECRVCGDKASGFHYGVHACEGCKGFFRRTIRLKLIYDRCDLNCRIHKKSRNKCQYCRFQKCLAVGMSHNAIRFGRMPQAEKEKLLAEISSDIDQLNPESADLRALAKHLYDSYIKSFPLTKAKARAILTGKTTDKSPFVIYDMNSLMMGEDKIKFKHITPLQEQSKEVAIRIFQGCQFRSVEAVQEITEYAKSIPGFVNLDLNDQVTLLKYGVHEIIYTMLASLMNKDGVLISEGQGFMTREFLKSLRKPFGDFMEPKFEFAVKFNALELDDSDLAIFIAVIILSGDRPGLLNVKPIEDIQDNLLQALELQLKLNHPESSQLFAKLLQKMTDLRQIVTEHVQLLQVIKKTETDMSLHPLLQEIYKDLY
The test can be described thus: Activity at PPARgamma by luciferase reporter gene transactivation assay in COS7 cells. The test is classed as functional, cell-based, COS-7.

In test [5] the target is PPAR delta/gamma (Homo sapiens) (UniProt P37231+Q03181). In words: Selectivity for human PPARdelta over human PPARgamma. The test is classed as protein assay. In short, it runs like this: (§3)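 The selectivity ratio is taken from EC50 values measured in Cos-7 cells transiently transfected with the pG5-TK-pGL3 luciferase reporter plus Gal4 DBD–human PPARβ/δ, PPARα or PPARγ LBD chimeras and β-galactosidase control. Cells were treated for 16 h in 0.2% FCS DMEM at 10 µM–10 nM. EC50s were fitted from β-gal-normalized luciferase and are means of three experiments.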

For a further test, the species on record is Homo sapiens. The test can be described thus: Selectivity for human PPARdelta over human PPARalpha. An outline of the steps:
as §3

Test [6] concerns the target T2, Peroxisome proliferator-activated receptor alpha (Homo sapiens). Described as §2. It is filed as functional, cell-based. To be noted: COS-7.
Test [7] has as its target T5, Peroxisome proliferator-activated receptor delta (Homo sapiens) (UniProt Q03181).
T5 sequence (whole entry): T1 sequence (Q03181 whole entry)
The test is described as §1. It is filed as functional, cell-based. To be noted: COS-7.

For orientation: pEC50 means −log10 of the EC50, conventionally taken in molar units. As to `CCCc1cc(C(F)(F)F)ccc1OCCCOc1ccc(OCC(=O)OC)cc1`, the pEC50 was 7.01 in test [1], 5.85 in test [3] and 5.93 in test [4]. This compound also came in with an Activity in test [2] of 49%.

Regarding `CCCc1c(OCCCOc2ccc(OCC(=O)OC)cc2)ccc(C(C)=O)c1O`, the pEC50 in test [1] was 6.34; in test [3], 5.97; in test [4] it was 6.54. The compound further displayed an Activity in test [2] of 32%.

`Cc1cc(SCc2sc(-c3ccc(C(F)(F)F)cc3)nc2C)ccc1OCC(=O)O` showed an Activity in test [2] of 452%.

With `CCCc1cc(C(F)(F)F)ccc1OCCCOc1ccc(OCC(=O)OC)c(C)c1`, the results for the pEC50 in test [1], in test [3] and in test [4] were 7.80, 6.00 and 5.90, respectively. Also, in test [2], the Activity amounted to 85%.

As to `CCCc1c(OCCCOc2ccc(OCC(=O)O)cc2)ccc(C(C)=O)c1O`, the Selectivity ratio was 15 in test [5] and 8 in the test listed under Homo sapiens. Further, the pEC50 in test [1] is 6.90; in test [3], 6.01; in test [4] it was 5.74.

`CC(=O)c1ccc(OCCCOc2ccc(OCC(=O)O)cc2)cc1O` had a negative logarithm of the EC50 (pEC50) in test [1] of 5.00. Further, in test [6], the result was inactive.

As to `COC(=O)COc1ccc(OCCCOc2cccc(O)c2)cc1`, the outcome in test [7] and in test [6] was inactive.

In test [1], `CCCc1ccccc1OCCCOc1ccc(OCC(=O)OC)cc1` had a pEC50 of 5.98. Moreover, in test [6], the result was inactive.

With `CCCc1cc(C(F)(F)F)ccc1OCCCOc1ccc(OCC(=O)O)c(C)c1`, the pEC50 in test [1] was 8.15; in test [3], 6.99; in test [4], 6.82. The Activity in test [2] was determined as 40%.

With `CCCc1c(OCCCOc2ccc(OCC(=O)OC)cc2)cnc(C(C)=O)c1O`, the pEC50 in test [1] was 7.09; in test [3], 5.08; in test [4], 6.12. In test [2], this compound showed an Activity of 64%.

With `CCCc1cc(C(F)(F)F)ncc1OCCCOc1ccc(OCC(=O)O)c(C)c1`, the Selectivity ratio in the test filed under Homo sapiens is more than 100. Also, the pEC50 in test [1] was 7.82; in test [3], 5.88; in test [4] it was 5.80. In addition, the Activity in test [2] stood at 136%.

Consider `CC(=O)c1ccc(OCCCOc2ccc(OCC(=O)O)cc2)cc1`, for which the result in test [7] and in test [6] was inactive.
